Measurements taken from ChEMBL document CHEMBL3232996, “Synthesis and biological evaluation of novel (123)I-labeled 4-(4-iodophenyl)butanoyl-L-prolyl-(2S)-pyrrolidines for imaging prolyl oligopeptidase in vivo” (Eur J Med Chem, 2014).

Key:
[1] = test system: Plasma; assay: Stability in human plasma at 2.5 MBq/ml up to 120 mins by HPLC analysis; assay type: ADME, cell-free; details: 2 h
[2] = test system: Kidney; assay: Biodistribution in C57Bl/6JRccHsd mouse kidney at 2.86 +/- 1.26 MBq, iv measured at 80 mins post dose pretreated with 50 umol/kg, ip prolyl oligopeptidase inhibitor KYP-2047 10 mins before compound dosing by SPECT analysis; assay type: ADME, organism-based; details: in vivo
In short: (§1)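 Organs excised at 5, 20, 40, 80 or 160 min and radioactivity gamma-counted as %ID/g (brain also as %ID). Blocking groups received KYP-2047 (50 µmol/kg, 10 mL/kg, 1% DMSO in 0.9% NaCl) i.p. 10 min before tracer. Mean ± SD, n = 2–4 per time point. Blocking compared by two-tailed Student's t test.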

[3] = Drug uptake in iv dosed C57Bl/6JRccHsd mouse blood cells measured at 160 mins post dose pretreated with 50 umol/kg, ip prolyl oligopeptidase inhibitor KYP-2047 10 mins before compound dosing by SPECT analysis; assay type: ADME, organism-based; details: in vivo
In short: (§2)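 Mice got tracer i.v., some after i.p. KYP-2047 (50 µmol/kg) 10 min before. Cardiac blood was collected at 20, 40, 80 or 160 min and spun 5 min at 2000 g into cells and plasma. Plasma was precipitated with acetonitrile and pellet and supernatant were gamma-counted. Activity in cells, protein-bound and free plasma is given as % of total blood activity, n = 3.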

[4] = Biodistribution in brain of iv dosed C57BL/6JRccHsd mouse LPS-induced acute neuroinflammation model dosed 24 hrs after LPS challenge and measured at 80 mins post dose; assay type: ADME, organism-based
In short: (§3)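 Male mice under isoflurane got a stereotaxic LPS injection (E. coli 055:B5) into the left striatum, with buprenorphine 0.1 mg/kg s.c. for post-operative pain. The right hemisphere served as intact control. Tracer was given i.v. 24 h later. Left and right hemisphere and whole-brain radioactivity were measured 80 min post injection as %ID/g or %ID, n = 3.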

[5] = test system: Brain; assay: Biodistribution in C57Bl/6JRccHsd mouse brain at 2.86 +/- 1.26 MBq, iv measured at 5 mins by SPECT analysis; assay type: ADME, organism-based; details: in vivo; in short: as §1
[6] = Plasma protein binding in iv dosed C57Bl/6JRccHsd mouse measured at 160 mins post dose pretreated with 50 umol/kg, ip prolyl oligopeptidase inhibitor KYP-2047 10 mins before compound dosing by SPECT analysis; assay type: ADME, organism-based; details: in vivo
In short: (§4)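 Male mice given 3.6 MBq tracer i.v. via lateral tail vein; blocking groups got POP inhibitor i.p. (50 µmol/kg, 10 mL/kg, 1% DMSO in 0.9% NaCl) 10 min before. Heparinized cardiac blood on ice, gamma-counted, spun 5 min at 2000 g; plasma counted, precipitated with 1.5 volumes acetonitrile, respun; cell-bound, protein-bound and free fractions expressed as % of blood activity; n = 3.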

[7] = test system: Mus musculus; assay: Retention time in C57Bl/6JRccHsd mouse plasma at 3.6 MBq, iv measured at 20 mins by HPLC analysis; assay type: ADME, organism-based
In short: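 Male mice given 3.6 MBq i.v.; cardiac plasma deproteinized with acetonitrile, supernatant run on C18 radio-HPLC gradient, 0.65 min fractions gamma-counted, activity expressed as cpm/total cpm.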

[8] = Fraction unbound in iv dosed C57Bl/6JRccHsd mouse plasma measured at 20 mins; assay type: ADME, organism-based; in short: as §2
[9] = test system: Mus musculus; assay: Biodistribution in C57Bl/6JRccHsd mouse testis at 2.86 +/- 1.26 MBq, iv measured at 80 mins by SPECT analysis; assay type: ADME, organism-based; details: in vivo; in short: as §1
[10] = test system: Spleen; assay: Biodistribution in C57Bl/6JRccHsd mouse spleen at 2.86 +/- 1.26 MBq, iv measured at 80 mins by SPECT analysis; assay type: ADME, organism-based; details: in vivo; in short: as §1
[11] = test system: Blood; assay: Biodistribution in C57Bl/6JRccHsd mouse blood at 2.86 +/- 1.26 MBq, iv measured at 40 mins by SPECT analysis; assay type: ADME, organism-based; details: in vivo; in short: as §1
[12] = Biodistribution in C57Bl/6JRccHsd mouse urine at 2.86 +/- 1.26 MBq, iv measured at 80 mins by SPECT analysis; assay type: ADME, organism-based; details: in vivo; in short: as §1
[13] = test system: Heart; assay: Biodistribution in C57Bl/6JRccHsd mouse heart at 2.86 +/- 1.26 MBq, iv measured at 80 mins post dose pretreated with 50 umol/kg, ip prolyl oligopeptidase inhibitor KYP-2047 10 mins before compound dosing by SPECT analysis; assay type: ADME, organism-based; details: in vivo; in short: as §1
[14] = Plasma protein binding in human at 2.5 MBq/ml after 2 hrs by HPLC analysis; assay type: ADME, cell-free; details: read-out: PPB (converted)
[15] = Drug uptake in iv dosed C57Bl/6JRccHsd mouse blood cells measured at 20 mins post dose pretreated with 50 umol/kg, ip prolyl oligopeptidase inhibitor KYP-2047 10 mins before compound dosing by SPECT analysis; assay type: ADME, organism-based; details: in vivo; in short: as §2
[16] = Plasma protein binding in iv dosed C57Bl/6JRccHsd mouse measured at 20 mins post dose pretreated with 50 umol/kg, ip prolyl oligopeptidase inhibitor KYP-2047 10 mins before compound dosing by SPECT analysis; assay type: ADME, organism-based; details: in vivo; in short: as §4
[17] = test system: Blood; assay: Biodistribution in C57Bl/6JRccHsd mouse blood at 2.86 +/- 1.26 MBq, iv measured at 160 mins post dose pretreated with 50 umol/kg, ip prolyl oligopeptidase inhibitor KYP-2047 10 mins before compound dosing by SPECT analysis; assay type: ADME, organism-based; details: in vivo; in short: as §1
[18] = Drug uptake in iv dosed C57Bl/6JRccHsd mouse blood cells measured at 160 mins; assay type: ADME, organism-based; details: in vivo; in short: as §2
[19] = test system: Liver; assay: Biodistribution in C57Bl/6JRccHsd mouse liver at 2.86 +/- 1.26 MBq, iv measured at 80 mins post dose pretreated with 50 umol/kg, ip prolyl oligopeptidase inhibitor KYP-2047 10 mins before compound dosing by SPECT analysis; assay type: ADME, organism-based; details: in vivo; in short: as §1
[20] = Drug uptake in iv dosed C57Bl/6JRccHsd mouse blood cells measured at 20 mins; assay type: ADME, organism-based; details: in vivo; in short: as §2
[21] = Fraction unbound in iv dosed C57Bl/6JRccHsd mouse plasma measured at 20 mins post dose pretreated with 50 umol/kg, ip prolyl oligopeptidase inhibitor KYP-2047 10 mins before compound dosing by SPECT analysis; assay type: ADME, organism-based; in short: as §4
[22] = Biodistribution in right brain hemisphere of iv dosed C57BL/6JRccHsd mouse dosed 24 hrs after LPS challenge and measured at 80 mins post dose; assay type: ADME, organism-based; details: read-out: Drug uptake; in short: as §3
[23] = Plasma protein binding in iv dosed C57Bl/6JRccHsd mouse measured at 80 mins; assay type: ADME, organism-based; details: in vivo; in short: as §4
[24] = Fraction unbound in iv dosed C57Bl/6JRccHsd mouse plasma measured at 80 mins; assay type: ADME, organism-based; in short: as §4
[25] = test system: Blood; assay: Biodistribution in C57Bl/6JRccHsd mouse blood at 2.86 +/- 1.26 MBq, iv measured at 20 mins post dose pretreated with 50 umol/kg, ip prolyl oligopeptidase inhibitor KYP-2047 10 mins before compound dosing by SPECT analysis; assay type: ADME, organism-based; details: in vivo; in short: as §1
[26] = test system: Blood; assay: Biodistribution in C57Bl/6JRccHsd mouse blood at 2.86 +/- 1.26 MBq, iv measured at 80 mins post dose pretreated with 50 umol/kg, ip prolyl oligopeptidase inhibitor KYP-2047 10 mins before compound dosing by SPECT analysis; assay type: ADME, organism-based; details: in vivo; in short: as §1
[27] = Drug uptake in iv dosed C57Bl/6JRccHsd mouse blood cells measured at 80 mins; assay type: ADME, organism-based; details: in vivo; in short: as §2
[28] = Drug uptake in iv dosed C57Bl/6JRccHsd mouse blood cells measured at 40 mins; assay type: ADME, organism-based; details: in vivo; in short: as §2

N#C[C@@H]1CCCN1C(=O)[C@@H]1CCCN1C(=O)CCCc1ccc([123I])cc1
Stability [1]: Stable
Drug uptake [2]: 4.73 % ID/g
Drug uptake [3]: 42%
tissue uptake at 80 min [4]: 0.6 %ID
Drug uptake [5]: 0.43 %ID
PPB [6]: 0%
Retention_time [7]: 7.15 min
fraction unbound at 20 min [8]: 0.03
Drug uptake [9]: 0.55 % ID/g
Drug uptake [10]: 10.56 % ID/g
Drug uptake [11]: 7.6 % ID/g
Drug uptake [12]: 2.23 % ID/g
Drug uptake [13]: 1.34 % ID/g
fraction unbound at 2 h, 2.5 MBq/ml [14]: 0.937
Drug uptake [15]: 53%
PPB [16]: 0%
Drug uptake [17]: 1 % ID/g
Drug uptake [18]: 73%
Drug uptake [19]: 5.05 % ID/g
Drug uptake [20]: 95%
fraction unbound at 20 min [21]: 0.47
tissue uptake at 80 min [22]: 1.09 %ID/g
PPB [23]: 1%
fraction unbound at 80 min [24]: 0.15
Drug uptake [25]: 10.9 % ID/g
Drug uptake [26]: 2.69 % ID/g
Drug uptake [27]: 84%
Drug uptake [28]: 90%
